Assays:
[1] = system: Mus musculus; assay: Toxicity in mouse at 250 to 1000 mg/kg, ig; type: organism-based; set-up: dose 250-1000 mg/kg, route intragastric; settings: in vivo, po
Procedure, shortened: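 Single-dose toxicity in mice: compound given intragastrically at 250, 500 or 1000 mg/kg, with deaths monitored.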

[2] = system: KB; assay: Antiproliferative activity against human KB cells assessed as growth inhibition after 48 hrs by MTT assay; type: functional, cell-based
Procedure, shortened: (§1)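 Cell lines from ATCC, grown in MEM-EBSS with 10% FBS and 1% penicillin-streptomycin at 37 °C, 5% CO2. Seeded at 4000 cells/well, left 24 h, then exposed to a concentration series for 48 h. Growth read by MTT. Percent inhibition was computed at each concentration and IC50 derived from it. Triplicate determinations, reported as mean SD.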

[3] = system: HepG2; assay: Cell cycle arrest in human HepG2 cells assessed as accumulation at G0/G1 phase at 2.5 ug/ml after 24 hrs by FACS flow cytometric analysis (reference value: 2 %); type: functional; settings: HepG2, 24 h
Procedure, shortened: (§2)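 HepG2 cells exposed to 0, 2.5, 5 or 10 µg/ml for 24 h, then harvested. Fixed in 70% ethanol and held at −20 °C. Cell-cycle distribution determined by flow cytometry, with untreated cells as control.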

[4] = system: HCT-116; assay: Antiproliferative activity against human HCT116 cells assessed as growth inhibition after 48 hrs by MTT assay; type: functional, cell-based; settings: HCT-116, 48 h; procedure, shortened: as §1
[5] = system: Mus musculus; assay: Toxicity in mouse assessed as body weight at 250 to 1000 mg/kg, ig; type: organism-based; set-up: dose 250-1000 mg/kg, route intragastric; settings: in vivo, po
[6] = system: MCF7; assay: Antiproliferative activity against human MCF7 cells assessed as growth inhibition after 48 hrs by MTT assay; type: functional, cell-based; settings: MCF7, 48 h; procedure, shortened: as §1
[7] = system: HepG2; assay: Cell cycle arrest in human HepG2 cells assessed as accumulation at G0/G1 phase at 10 ug/ml after 24 hrs by FACS flow cytometric analysis (reference value: 2 %); type: functional; settings: HepG2, 24 h; procedure, shortened: as §2
[8] = system: HepG2; assay: Cell cycle arrest in human HepG2 cells assessed as accumulation at G0/G1 phase at 5 ug/ml after 24 hrs by FACS flow cytometric analysis (reference value: 2 %); type: functional; settings: HepG2, 24 h; procedure, shortened: as §2
[9] = Antiproliferative activity against human U87 cells assessed as growth inhibition after 48 hrs by MTT assay; type: functional, cell-based, U-87MG ATCC; settings: U-87 MG; procedure, shortened: as §1
[10] = system: HepG2; assay: Antiproliferative activity against human HepG2 cells assessed as growth inhibition after 48 hrs by MTT assay; type: functional, cell-based; settings: HepG2, 48 h; procedure, shortened: as §1
[11] = system: HepG2; assay: Antiproliferative activity against human HepG2 cells assessed as growth inhibition at 10 ug/ml after 48 hrs by MTT assay; type: functional; settings: HepG2, 48 h; procedure, shortened: as §1
[12] = system: NCI-H1299; assay: Antiproliferative activity against human NCI-H1299 cells assessed as growth inhibition after 48 hrs by MTT assay; type: functional, cell-based; settings: NCI-H1299, 48 h; procedure, shortened: as §1

SMILES: COC(=O)CCC[C@@H]1[C@H]2CCCN3CCC[C@H](CN1Cc1ccc(Cl)cc1)[C@@H]23
- Activity [1]: Non-toxic
- IC50 [2]: 6.11 µM
- inhibition at 2.5 µg/mL [3]: 6.3%
- IC50 [4]: 4.59 µM
- Activity [5]: Non-toxic
- IC50 [6]: 20 µM
- inhibition at 10 µg/mL [7]: 8.5%
- inhibition at 5 µg/mL [8]: 11.8%
- IC50 [9]: 12.6 µM
- IC50 [10]: 4.05 µM
- inhibition at 10 µg/mL [11]: 97.6%
- IC50 [12]: 4.06 µM

— ChEMBL document CHEMBL3259675, “Novel N-substituted sophoridinol derivatives as anticancer agents” (Eur J Med Chem, 2014)
